Reference: ChEMBL document CHEMBL4715736, “Identification of anticancer agents based on the thieno[2,3-b]pyridine and 1H-pyrazole molecular scaffolds” (2016)

test system: HCC 2998; test: Growth inhibition of human HCC 2998 cells assessed as cell growth at 10 uM incubated for 48 hrs by sulforhodamine B assay relative to control; format: functional; conditions: read-out: Activity
How it was run: (§1)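 NCI Developmental Therapeutics Program NCI60 panel. Compounds that were active in the 10 µM one-dose screen went on to dose–response testing. Growth at each concentration is expressed relative to untreated control (100%). GI50 (concentration giving 50% of maximal inhibition of proliferation) and TGI (concentration giving total growth inhibition) were derived from the curves.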

Row | SMILES | growth at 10 µM
1 | CC1(C)CCc2cc(-c3ccn(S(=O)(=O)c4ccccc4)n3)ccc2O1 | 83.2%
2 | CC1(C)CCc2cc(-c3ccn(S(=O)(=O)c4ccc(C(C)(C)C)cc4)n3)ccc2O1 | 98%

test system: TK-10; test: Growth inhibition of human TK-10 cells assessed as cell growth at 10 uM incubated for 48 hrs by sulforhodamine B assay relative to control; format: functional; conditions: read-out: Activity
How it was run: (§2)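 Run by the NCI Developmental Therapeutics Program as part of its 60-line human tumour panel. Each compound tested at a single 10 µM dose. Growth expressed as % relative to untreated control cells (100%).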

Row | SMILES | growth at 10 µM
3 | CC1(C)CCc2cc(-c3ccn(S(=O)(=O)c4ccc(C(C)(C)C)cc4)n3)ccc2O1 | 84.3%

test system: SW-620; test: Growth inhibition of human SW-620 cells assessed as cell growth at 10 uM incubated for 48 hrs by sulforhodamine B assay relative to control; format: functional; conditions: read-out: Activity; how it was run: as §2

Row | SMILES | growth at 10 µM
4 | CC1(C)CCc2cc(-c3ccn(S(=O)(=O)c4ccccc4)n3)ccc2O1 | 71%
5 | CC1(C)CCc2cc(-c3ccn(S(=O)(=O)c4ccc(C(C)(C)C)cc4)n3)ccc2O1 | 89.7%

test system: 786-0; test: Growth inhibition of human 786-0 cells assessed as cell growth at 10 uM incubated for 48 hrs by sulforhodamine B assay relative to control; format: functional; conditions: read-out: Activity; how it was run: as §1

Row | SMILES | growth at 10 µM
6 | CC1(C)CCc2cc(-c3ccn(S(=O)(=O)c4ccccc4)n3)ccc2O1 | 74.5%
7 | CC1(C)CCc2cc(-c3ccn(S(=O)(=O)c4ccc(C(C)(C)C)cc4)n3)ccc2O1 | 79.9%

test system: SR; test: Growth inhibition of human SR cells assessed as cell growth at 10 uM incubated for 48 hrs by sulforhodamine B assay relative to control; format: functional; conditions: read-out: Activity; how it was run: as §2

Row | SMILES | growth at 10 µM
8 | CC1(C)CCc2cc(-c3ccn(S(=O)(=O)c4ccccc4)n3)ccc2O1 | 56.7%
9 | CC1(C)CCc2cc(-c3ccn(S(=O)(=O)c4ccc(C(C)(C)C)cc4)n3)ccc2O1 | 77.8%

test system: NCI-H522; test: Growth inhibition of human NCI-H522 cells assessed as cell growth at 10 uM incubated for 48 hrs by sulforhodamine B assay relative to control; format: functional; conditions: read-out: Activity
How it was run: (§3)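 Submitted to the NCI Developmental Therapeutics Program for the NCI60 human tumour cell line panel. First screen at a single 10 µM concentration. Read-out is growth relative to untreated control cells set at 100%.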

Row | SMILES | growth at 10 µM
10 | CC1(C)CCc2cc(-c3ccn(S(=O)(=O)c4ccc(C(C)(C)C)cc4)n3)ccc2O1 | 66.5%

test system: OVCAR-8; test: Growth inhibition of human OVCAR-8 cells assessed as cell growth at 10 uM incubated for 48 hrs by sulforhodamine B assay relative to control; format: functional; conditions: read-out: Activity; how it was run: as §2

Row | SMILES | growth at 10 µM
11 | CC1(C)CCc2cc(-c3ccn(S(=O)(=O)c4ccccc4)n3)ccc2O1 | 84.3%
12 | CC1(C)CCc2cc(-c3ccn(S(=O)(=O)c4ccc(C(C)(C)C)cc4)n3)ccc2O1 | 84.5%

test system: COLO 205; test: Growth inhibition of human COLO 205 cells assessed as cell growth at 10 uM incubated for 48 hrs by sulforhodamine B assay relative to control; format: functional; conditions: read-out: Activity; how it was run: as §1

Row | SMILES | growth at 10 µM
13 | CC1(C)CCc2cc(-c3ccn(S(=O)(=O)c4ccccc4)n3)ccc2O1 | 96.1%
14 | CC1(C)CCc2cc(-c3ccn(S(=O)(=O)c4ccc(C(C)(C)C)cc4)n3)ccc2O1 | 118%

test system: K562; test: Growth inhibition of human K562 cells assessed as cell growth at 10 uM incubated for 48 hrs by sulforhodamine B assay relative to control; format: functional; conditions: read-out: Activity; how it was run: as §3

Row | SMILES | growth at 10 µM
15 | CC1(C)CCc2cc(-c3ccn(S(=O)(=O)c4ccccc4)n3)ccc2O1 | 10%
16 | CC1(C)CCc2cc(-c3ccn(S(=O)(=O)c4ccc(C(C)(C)C)cc4)n3)ccc2O1 | 72.2%

test system: OVCAR-4; test: Growth inhibition of human OVCAR-4 cells assessed as cell growth at 10 uM incubated for 48 hrs by sulforhodamine B assay relative to control; format: functional; conditions: read-out: Activity; how it was run: as §2

Row | SMILES | growth at 10 µM
17 | CC1(C)CCc2cc(-c3ccn(S(=O)(=O)c4ccccc4)n3)ccc2O1 | 64.2%
18 | CC1(C)CCc2cc(-c3ccn(S(=O)(=O)c4ccc(C(C)(C)C)cc4)n3)ccc2O1 | 63.2%

test system: T47D; test: Growth inhibition of human T47D cells assessed as cell growth at 10 uM incubated for 48 hrs by sulforhodamine B assay relative to control; format: functional; conditions: read-out: Activity; how it was run: as §2

Row | SMILES | growth at 10 µM
19 | CC1(C)CCc2cc(-c3ccn(S(=O)(=O)c4ccccc4)n3)ccc2O1 | 50.5%
20 | CC1(C)CCc2cc(-c3ccn(S(=O)(=O)c4ccc(C(C)(C)C)cc4)n3)ccc2O1 | 84.9%

test system: LOX IMVI; test: Growth inhibition of human LOX IMVI cells assessed as cell growth at 10 uM incubated for 48 hrs by sulforhodamine B assay relative to control; format: functional; conditions: read-out: Activity; how it was run: as §3

Row | SMILES | growth at 10 µM
21 | CC1(C)CCc2cc(-c3ccn(S(=O)(=O)c4ccccc4)n3)ccc2O1 | 85.2%
22 | CC1(C)CCc2cc(-c3ccn(S(=O)(=O)c4ccc(C(C)(C)C)cc4)n3)ccc2O1 | 96.5%

test system: DU-145; test: Growth inhibition of human DU-145 cells assessed as cell growth at 10 uM incubated for 48 hrs by sulforhodamine B assay relative to control; format: functional; conditions: read-out: Activity; how it was run: as §1

Row | SMILES | growth at 10 µM
23 | CC1(C)CCc2cc(-c3ccn(S(=O)(=O)c4ccccc4)n3)ccc2O1 | 85.6%
24 | CC1(C)CCc2cc(-c3ccn(S(=O)(=O)c4ccc(C(C)(C)C)cc4)n3)ccc2O1 | 70%

test system: RPMI-8226; test: Growth inhibition of human RPMI-8226 cells assessed as cell growth at 10 uM incubated for 48 hrs by sulforhodamine B assay relative to control; format: functional; conditions: read-out: Activity; how it was run: as §2

Row | SMILES | growth at 10 µM
25 | CC1(C)CCc2cc(-c3ccn(S(=O)(=O)c4ccccc4)n3)ccc2O1 | 59.5%
26 | CC1(C)CCc2cc(-c3ccn(S(=O)(=O)c4ccc(C(C)(C)C)cc4)n3)ccc2O1 | 65.1%

test system: NCI-H23; test: Growth inhibition of human NCI-H23 cells assessed as cell growth at 10 uM incubated for 48 hrs by sulforhodamine B assay relative to control; format: functional; conditions: read-out: Activity; how it was run: as §3

Row | SMILES | growth at 10 µM
27 | CC1(C)CCc2cc(-c3ccn(S(=O)(=O)c4ccccc4)n3)ccc2O1 | 75.5%
28 | CC1(C)CCc2cc(-c3ccn(S(=O)(=O)c4ccc(C(C)(C)C)cc4)n3)ccc2O1 | 83.8%

test system: SF-268; test: Growth inhibition of human SF-268 cells assessed as cell growth at 10 uM incubated for 48 hrs by sulforhodamine B assay relative to control; format: functional; conditions: read-out: Activity; how it was run: as §2

Row | SMILES | growth at 10 µM
29 | CC1(C)CCc2cc(-c3ccn(S(=O)(=O)c4ccccc4)n3)ccc2O1 | 85.4%
30 | CC1(C)CCc2cc(-c3ccn(S(=O)(=O)c4ccc(C(C)(C)C)cc4)n3)ccc2O1 | 92.1%

test system: MDA-MB-231; test: Growth inhibition of human MDA-MB-231 cells assessed as cell growth at 10 uM incubated for 48 hrs by sulforhodamine B assay relative to control; format: functional; conditions: read-out: Activity; how it was run: as §3

Row | SMILES | growth at 10 µM
31 | CC1(C)CCc2cc(-c3ccn(S(=O)(=O)c4ccccc4)n3)ccc2O1 | 104%
32 | CC1(C)CCc2cc(-c3ccn(S(=O)(=O)c4ccc(C(C)(C)C)cc4)n3)ccc2O1 | 78.4%

test system: MCF7; test: Growth inhibition of human MCF7 cells assessed as cell growth at 10 uM incubated for 48 hrs by sulforhodamine B assay relative to control; format: functional; conditions: read-out: Activity; how it was run: as §3

Row | SMILES | growth at 10 µM
33 | CC1(C)CCc2cc(-c3ccn(S(=O)(=O)c4ccccc4)n3)ccc2O1 | 76.1%
34 | CC1(C)CCc2cc(-c3ccn(S(=O)(=O)c4ccc(C(C)(C)C)cc4)n3)ccc2O1 | 95.7%

test system: SK-MEL-2; test: Growth inhibition of human SK-MEL-2 cells assessed as cell growth at 10 uM incubated for 48 hrs by sulforhodamine B assay relative to control; format: functional; conditions: read-out: Activity; how it was run: as §2

Row | SMILES | growth at 10 µM
35 | CC1(C)CCc2cc(-c3ccn(S(=O)(=O)c4ccc(C(C)(C)C)cc4)n3)ccc2O1 | 58.2%

test system: ACHN; test: Growth inhibition of human ACHN cells assessed as cell growth at 10 uM incubated for 48 hrs by sulforhodamine B assay relative to control; format: functional; conditions: read-out: Activity
How it was run: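 NCI Developmental Therapeutics Program NCI60 human tumour cell line panel, one-dose primary screen with every compound at 10 µM. Growth is expressed as % of untreated control cells (100%).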

Row | SMILES | growth at 10 µM
36 | CC1(C)CCc2cc(-c3ccn(S(=O)(=O)c4ccccc4)n3)ccc2O1 | 90.1%
37 | CC1(C)CCc2cc(-c3ccn(S(=O)(=O)c4ccc(C(C)(C)C)cc4)n3)ccc2O1 | 87.8%

test system: CAKI-1; test: Growth inhibition of human CAKI-1 cells assessed as cell growth at 10 uM incubated for 48 hrs by sulforhodamine B assay relative to control; format: functional; conditions: read-out: Activity; how it was run: as §1

Row | SMILES | growth at 10 µM
38 | CC1(C)CCc2cc(-c3ccn(S(=O)(=O)c4ccccc4)n3)ccc2O1 | 62.9%
39 | CC1(C)CCc2cc(-c3ccn(S(=O)(=O)c4ccc(C(C)(C)C)cc4)n3)ccc2O1 | 68.9%

test system: SNB-19; test: Growth inhibition of human SNB-19 cells assessed as cell growth at 10 uM incubated for 48 hrs by sulforhodamine B assay relative to control; format: functional; conditions: read-out: Activity; how it was run: as §2

Row | SMILES | growth at 10 µM
40 | CC1(C)CCc2cc(-c3ccn(S(=O)(=O)c4ccccc4)n3)ccc2O1 | 94.1%
41 | CC1(C)CCc2cc(-c3ccn(S(=O)(=O)c4ccc(C(C)(C)C)cc4)n3)ccc2O1 | 88.2%
